Results on 24 compounds are retold here after ChEMBL document CHEMBL3797067, “Part 3: Notch-sparing γ-secretase inhibitors: SAR studies of 2-substituted aminopyridopyrimidinones” (Bioorg Med Chem Lett, 2016).

By inhibition is commonly meant the drop in the measured response relative to a control, in per cent. One may read the pIC50 as the IC50 on a negative log10 scale, so that one unit is a factor of ten. For orientation: logD means the decadic logarithm of the distribution of all forms, ionised or not, between an organic phase and buffer at a given pH. Higher therefore signals a more lipophilic compound.

pIC50: −log10 of the molar value. The source made the active and inactive calls. No cut-off for these calls is given here.

Data set [1] has as its target T1, Gamma-secretase (Homo sapiens) (UniProt Q96BI3+Q9NZ42+Q8WW43+P49768+Q92542+P49810). In words: Inhibition of human gamma-secretase assessed as inhibition of amyloid beta 40 production using recombinant APP C100FLAG as substrate at 100 uM after 4 hrs by ELISA relative to control. It is filed as protein-complex assay. An outline of the steps:
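Purified human γ-secretase complex incubated with recombinant C100 FLAG substrate in 0.2% CHAPSO/HEPES, pH 7.5. Compound added from DMSO stock to a final 100 μM with 1% final DMSO. Reaction run 4 h at 37°C and stopped with 0.5% SDS. Aβ40 quantified by specific ELISA and expressed as percent inhibition versus DMSO control.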

In data set [2] the target is T1, Gamma-secretase (Homo sapiens). In words: Inhibition of human gamma-secretase assessed as inhibition of notch1 processing at 100 uM using N100Flag as substrate by western blot analysis. It is filed as protein-complex assay.
Data set [3] concerns the target Gamma-secretase. Nature of the data set: Inhibition of gamma-secretase (unknown origin) assessed as inhibition of amyloid beta 42 production by cell-based assay. The arrangement: species or system Homo sapiens.
Data set [4] in a line: Lipophilicity, logD of the compound. Particulars: octanol/water. It is filed as physicochemical.
The nature of data set [5]: Protein binding in human plasma. It is filed as ADME, cell-free. The conditions noted are these: read-out: PPB (converted).
A short description of data set [6]: Permeability of the compound from apical to basolateral side. In kind it is ADME. Particulars: not told; read-out: permeability.
A short description of data set [7]: Metabolic stability of the compound in human liver microsomes assessed as parent compound remaining after 60 mins. Particulars: read-out: Stability. In kind it is ADME. For orientation: Liver microsomes are a subcellular fraction often used to study metabolism.
Data set [8] in a line: Metabolic stability of the compound in rat liver microsomes assessed as parent compound remaining after 60 mins. In kind it is ADME. The conditions noted are these: read-out: Stability.
The target of data set [9] is T1, Gamma-secretase (Homo sapiens). Nature of the data set: Inhibition of gamma-secretase (unknown origin) assessed as inhibition of amyloid beta 42 production at 100 uM by cell-based assay.

For the compound `Cn1c(=O)ccc2cnc(N3CCN(c4ccc(F)cc4)CC3)nc21`, the inhibition in data set [1] was 0%.

Regarding `Cn1c(=O)c(-c2c(Cl)cccc2Cl)cc2cnc(Nc3ccccc3)nc21`, the inhibition in [1] came out at 26%.

In the case of `CSc1ccc(Nc2ncc3cc(-c4c(Cl)cccc4Cl)c(=O)n(C)c3n2)cc1`, the inhibition in data set [1] came out at 47%. In addition, the inhibition result in [2] was “inactive”. Besides, the pIC50 in data set [3] was 4.59.

Regarding `CC(C)N(Cc1ccccc1)c1ncc2cc(-c3c(Cl)cccc3Cl)c(=O)n(C)c2n1`, in data set [1], the inhibition amounted to 90%. Besides, in data set [2], the inhibition entry was “inactive”. In [4], this compound yielded a logD of more than 4. Also, the fraction unbound in data set [5] was 0.057. Moreover, the Papp A→B in [6] was found to be 2.3 ×10⁻⁶ cm/s. The remaining at 1 h in data set [7] stood at 72%; in [8] it was 4%.

Take `CC(C)Nc1ncc2cc(-c3c(Cl)cccc3Cl)c(=O)n(C)c2n1`: the inhibition in data set [1] is 0%. Besides, the inhibition entry in data set [2] was “inactive”.

Regarding `CC(C)N(Cc1cc(F)cc(F)c1)c1ncc2cc(-c3c(Cl)cccc3Cl)c(=O)n(C)c2n1`, the inhibition in data set [1] was determined as 73%. For the same compound, the inhibition entry in data set [2] was “Active”.

Take `CC(C)N(Cc1ccc(Cl)c(Cl)c1)c1ncc2cc(-c3c(Cl)cccc3Cl)c(=O)n(C)c2n1`: the inhibition in data set [1] worked out at 50%. The inhibition entry in data set [2] is “inactive”.

Take `Cn1c(=O)c(-c2c(Cl)cccc2Cl)cc2cnc(N3CCN(Oc4cccnc4)CC3)nc21`: the inhibition in data set [1] and in [9] was 0% throughout.

In the case of `CSc1cccc(Nc2ncc3cc(-c4c(Cl)cccc4Cl)c(=O)n(C)c3n2)c1`, the inhibition in data set [1] is 0%. Moreover, the inhibition result in data set [2] was “inactive”.

With `Cn1c(=O)c(-c2c(Cl)cccc2Cl)cc2cnc(N3CCN(c4ccccn4)CC3)nc21`, the inhibition in data set [1] worked out at 0%.

For the compound `Cn1c(=O)c(-c2c(F)cccc2F)cc2cnc(N3CCN(c4ccc(F)cc4)CC3)nc21`, the inhibition in [1] was found to be 20%. For the same compound, the inhibition result in [2] was “Active”.

For the compound `Cn1c(=O)c(-c2c(Cl)cccc2Cl)cc2cnc(N3CCN(c4ncccn4)CC3)nc21`, the inhibition in data set [1] is 0%.

With `Cn1c(=O)c(-c2c(Cl)cccc2Cl)cc2cnc(NCc3ccccc3)nc21`, the inhibition in data set [1] is 0%.

Turning to `Cn1c(=O)c(-c2c(Cl)cccc2Cl)cc2cnc(Nc3ccc(C(F)(F)F)cc3)nc21`, in [1], the inhibition is 12%.

On to `CN1CCN(c2ncc3cc(-c4c(Cl)cccc4Cl)c(=O)n(C)c3n2)CC1`, for which the inhibition in [1] was 0%; in [9] it was 7%. Besides, in data set [2], the inhibition result is “inactive”.

As for `CCCCCCNc1ncc2cc(-c3c(Cl)cccc3Cl)c(=O)n(C)c2n1`, the inhibition in [1] was found to be 53%. In addition, in data set [2], the inhibition result was “Active”.

Consider `Cn1c(=O)c(-c2c(Cl)cccc2Cl)cc2cnc(N3CCN(CC4CCCO4)CC3)nc21` (configuration not stated), for which, in data set [1], the inhibition was determined as 0%.

As to `CN(CCc1ccccc1)c1ncc2cc(-c3c(Cl)cccc3Cl)c(=O)n(C)c2n1`, the inhibition in data set [1] worked out at 48%. Further, the inhibition entry in [2] is “inactive”.

As to `COc1ccc(Nc2ncc3cc(-c4c(Cl)cccc4Cl)c(=O)n(C)c3n2)cc1`, the inhibition in data set [1] came to 47%. Besides, the inhibition result in data set [2] is “inactive”.

Take `Cn1c(=O)c(-c2c(Cl)cccc2Cl)cc2cnc(NCc3ccccn3)nc21`: in [1], the inhibition was determined as 59%. Further, in data set [2], the inhibition entry is “inactive”.

For `Cn1c(=O)c(-c2ccc(C(C)(C)C)cc2)cc2cnc(N3CCN(c4ccc(F)cc4)CC3)nc21`, the inhibition in [1] came to 2%.

Consider `Cn1c(=O)c(-c2c(Cl)cccc2Cl)cc2cnc(N3CCN(c4ccc(F)cc4)CC3)nc21`, for which the inhibition in [1] was 68%. In data set [2], the inhibition entry was “inactive”. This compound also displayed a logD in data set [4] of more than 4. Moreover, the fraction unbound in [5] is 0.011. In addition, in [6], the Papp A→B came out at 0.1 ×10⁻⁶ cm/s. Besides, the remaining at 1 h in data set [7] was 74%; in data set [8], 72%. Further, the pIC50 in data set [3] was 5.57.

As to `Cn1c(=O)c(-c2ccc(Cl)cc2)cc2cnc(N3CCN(c4ccc(F)cc4)CC3)nc21`, in [1], the inhibition was found to be 0%.

In the case of `Cn1c(=O)c(-c2ccccc2)cc2cnc(N3CCN(c4ccc(F)cc4)CC3)nc21`, in [1], the inhibition came to 14%. Besides, the inhibition result in data set [2] is “Active”.
